Reference: ChEMBL document CHEMBL4052773, “Synthesis and diabetic neuropathic pain-alleviating effects of 2N-(pyrazol-3-yl)methylbenzo[d]isothiazole-1,1-dioxide derivatives” (Bioorg Med Chem, 2017)
Active and inactive are the calls of the source. No cut-off for these calls is given here.

Legend:
[1] = biological target: T1, Voltage-dependent T-type calcium channel subunit alpha-1H (Homo sapiens, UniProt O95180); assay: Inhibition of Cav3.2 alpha1H (unknown origin) expressed in HEK293 cells assessed as reduction in KCl-induced depolarization mediated intracellular Ca2+ level at 10 uM by fluo3/AM based high throughput screening assay relative to control; type: cell-based
T1 sequence (O95180 whole entry): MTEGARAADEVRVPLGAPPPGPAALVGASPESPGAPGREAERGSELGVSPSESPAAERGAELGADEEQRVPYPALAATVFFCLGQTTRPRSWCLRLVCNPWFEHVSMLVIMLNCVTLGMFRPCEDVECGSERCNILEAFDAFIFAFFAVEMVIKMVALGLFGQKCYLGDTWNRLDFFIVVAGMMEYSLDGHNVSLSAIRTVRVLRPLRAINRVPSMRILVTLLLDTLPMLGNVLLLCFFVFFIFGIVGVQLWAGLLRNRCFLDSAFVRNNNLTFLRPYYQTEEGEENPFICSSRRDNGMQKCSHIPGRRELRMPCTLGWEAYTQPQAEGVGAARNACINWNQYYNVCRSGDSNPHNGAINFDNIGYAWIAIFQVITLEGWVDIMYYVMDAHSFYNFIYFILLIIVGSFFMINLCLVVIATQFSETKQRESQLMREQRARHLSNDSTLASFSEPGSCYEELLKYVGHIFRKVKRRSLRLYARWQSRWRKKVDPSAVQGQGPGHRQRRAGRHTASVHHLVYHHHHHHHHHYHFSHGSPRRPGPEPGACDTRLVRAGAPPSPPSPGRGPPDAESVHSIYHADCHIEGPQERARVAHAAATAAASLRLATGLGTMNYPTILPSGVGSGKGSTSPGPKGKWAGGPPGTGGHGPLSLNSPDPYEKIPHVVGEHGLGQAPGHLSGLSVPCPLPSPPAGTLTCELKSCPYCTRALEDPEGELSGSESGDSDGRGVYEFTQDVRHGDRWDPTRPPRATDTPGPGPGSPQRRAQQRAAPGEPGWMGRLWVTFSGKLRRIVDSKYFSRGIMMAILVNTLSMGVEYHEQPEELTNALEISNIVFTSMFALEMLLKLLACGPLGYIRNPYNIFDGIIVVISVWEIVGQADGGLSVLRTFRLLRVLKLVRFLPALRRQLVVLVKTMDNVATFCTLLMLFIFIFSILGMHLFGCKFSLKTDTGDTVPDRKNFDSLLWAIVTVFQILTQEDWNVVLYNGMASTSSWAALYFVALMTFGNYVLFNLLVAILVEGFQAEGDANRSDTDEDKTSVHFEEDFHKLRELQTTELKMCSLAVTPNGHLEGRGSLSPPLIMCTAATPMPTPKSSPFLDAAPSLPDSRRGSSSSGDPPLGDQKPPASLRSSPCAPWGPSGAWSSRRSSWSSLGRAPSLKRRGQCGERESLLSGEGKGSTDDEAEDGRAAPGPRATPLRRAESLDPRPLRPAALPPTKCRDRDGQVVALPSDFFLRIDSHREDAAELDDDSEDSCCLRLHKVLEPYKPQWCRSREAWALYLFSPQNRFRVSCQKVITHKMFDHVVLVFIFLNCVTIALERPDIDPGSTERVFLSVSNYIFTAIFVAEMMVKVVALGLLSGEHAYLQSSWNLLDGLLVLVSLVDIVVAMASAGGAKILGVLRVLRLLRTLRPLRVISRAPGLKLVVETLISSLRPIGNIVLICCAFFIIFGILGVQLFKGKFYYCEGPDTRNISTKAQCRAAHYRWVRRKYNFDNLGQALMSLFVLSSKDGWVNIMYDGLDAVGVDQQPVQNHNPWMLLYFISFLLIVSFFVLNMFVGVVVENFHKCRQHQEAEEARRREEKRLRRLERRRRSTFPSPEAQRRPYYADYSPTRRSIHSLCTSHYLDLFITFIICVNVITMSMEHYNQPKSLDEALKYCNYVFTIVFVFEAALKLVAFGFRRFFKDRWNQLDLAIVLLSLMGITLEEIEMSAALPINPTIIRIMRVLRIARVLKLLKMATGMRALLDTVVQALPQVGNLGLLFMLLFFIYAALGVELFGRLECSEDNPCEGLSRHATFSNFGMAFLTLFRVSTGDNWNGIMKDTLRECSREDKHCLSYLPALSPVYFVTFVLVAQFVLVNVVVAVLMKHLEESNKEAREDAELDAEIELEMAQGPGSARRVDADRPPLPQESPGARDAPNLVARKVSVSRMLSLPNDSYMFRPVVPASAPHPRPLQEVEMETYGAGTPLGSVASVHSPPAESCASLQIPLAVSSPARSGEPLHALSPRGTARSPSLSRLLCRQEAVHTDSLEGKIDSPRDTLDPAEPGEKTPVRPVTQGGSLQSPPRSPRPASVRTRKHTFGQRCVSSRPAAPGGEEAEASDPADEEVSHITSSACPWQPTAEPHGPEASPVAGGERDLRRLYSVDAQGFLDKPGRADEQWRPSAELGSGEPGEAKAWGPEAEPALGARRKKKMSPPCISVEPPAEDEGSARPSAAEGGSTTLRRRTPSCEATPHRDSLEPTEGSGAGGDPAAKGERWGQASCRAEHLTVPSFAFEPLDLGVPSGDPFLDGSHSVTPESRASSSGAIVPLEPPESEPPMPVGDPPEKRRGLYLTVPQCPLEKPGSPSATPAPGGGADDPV
Summary of the method: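 HEK293 cells stably expressing the T-type channel were kept under puromycin/geneticin selection with 10% FBS at 37 °C and 5% CO2. Cells were seeded at 4×10^4 per well and loaded with fluo3/AM plus 0.001% Pluronic F-127 in HEPES buffer (pH 7.4, 1.8 mM CaCl2) for 60 min at room temperature. The KCl depolarisation-evoked [Ca2+]i rise was read on FDSS6000.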

[2] = biological target: CYP3A4 (Homo sapiens, UniProt P08684); assay: Inhibition of recombinant human CYP3A4 expressed in baculosomes assessed as residual activity at 10 uM using vivid BOMCC/DBOMF/BOMR as substrate after 15 mins in presence of NADPH by fluorescence assay relative to control; type: ADME; conditions: probe Vivid BOMCC/DBOMF/BOMR, read-out: Activity
Chain of CYP3A4 (P08684 whole entry, canonical isoform): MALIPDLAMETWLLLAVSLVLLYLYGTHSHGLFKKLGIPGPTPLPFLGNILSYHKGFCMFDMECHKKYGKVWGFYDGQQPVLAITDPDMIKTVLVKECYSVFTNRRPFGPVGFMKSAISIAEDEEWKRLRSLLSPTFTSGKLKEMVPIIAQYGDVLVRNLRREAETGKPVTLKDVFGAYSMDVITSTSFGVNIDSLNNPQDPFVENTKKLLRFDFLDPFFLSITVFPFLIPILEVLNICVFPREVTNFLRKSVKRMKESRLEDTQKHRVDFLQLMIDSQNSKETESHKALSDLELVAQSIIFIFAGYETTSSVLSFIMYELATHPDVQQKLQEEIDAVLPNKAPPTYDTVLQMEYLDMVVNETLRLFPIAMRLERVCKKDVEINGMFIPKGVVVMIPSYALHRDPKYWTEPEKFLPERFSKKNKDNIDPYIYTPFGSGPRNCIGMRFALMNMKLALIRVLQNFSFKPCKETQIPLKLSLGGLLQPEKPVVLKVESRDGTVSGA
Summary of the method: (§1)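 Test compounds at 10 μM were premixed with baculosome CYP plus a regeneration system. After 15 min at 37 °C, Vivid substrates and NADPH were added. Remaining enzyme activity was read by fluorescence and expressed as % of control, as mean ± SD of triplicates. Isoform-selective inhibitors served as positive controls.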

[3] = biological target: T1, Voltage-dependent T-type calcium channel subunit alpha-1H; assay: Inhibition of Cav3.2 alpha1H (unknown origin) expressed in HEK293 cells by whole-cell patch clamp assay; type: cell-based
Summary of the method: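 Whole-cell patch clamp was done on T-type channel-expressing cells. Currents were evoked every 15 s by a 50-ms step from −100 mV to −30 mV. IC50 for peak current was obtained by fitting a dose-response curve and given ± SD.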

[4] = biological target: CYP2C9 (Homo sapiens, UniProt P11712); assay: Inhibition of recombinant human CYP2C9 expressed in baculosomes assessed as residual activity at 10 uM using vivid BOMCC/BOMF/OOMR as substrate after 15 mins in presence of NADPH by fluorescence assay relative to control; type: ADME; conditions: probe Vivid BOMCC/BOMF/OOMR, read-out: Activity; summary of the method: as §1
Chain of CYP2C9 (P11712 whole entry): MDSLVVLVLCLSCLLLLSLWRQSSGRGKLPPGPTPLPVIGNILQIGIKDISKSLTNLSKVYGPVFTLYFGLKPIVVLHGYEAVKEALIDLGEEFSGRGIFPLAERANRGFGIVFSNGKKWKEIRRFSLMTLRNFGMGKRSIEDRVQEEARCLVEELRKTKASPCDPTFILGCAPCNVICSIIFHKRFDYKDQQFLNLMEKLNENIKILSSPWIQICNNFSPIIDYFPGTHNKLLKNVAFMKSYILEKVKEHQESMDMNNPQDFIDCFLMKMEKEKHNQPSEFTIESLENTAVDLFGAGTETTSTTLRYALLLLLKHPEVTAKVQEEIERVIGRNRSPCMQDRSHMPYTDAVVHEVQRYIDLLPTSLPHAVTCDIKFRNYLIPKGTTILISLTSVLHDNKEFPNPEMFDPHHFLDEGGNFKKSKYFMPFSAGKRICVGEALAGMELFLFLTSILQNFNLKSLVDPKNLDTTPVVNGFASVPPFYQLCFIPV

[5] = Stability in human liver microsomes assessed as parent compound remaining at 1 uM after 30 mins in presence of NADPH by LC-MS/MS analysis; type: ADME, microsome; conditions: read-out: Stability
Summary of the method: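 Test compound at 1 μM was incubated with pooled human liver microsomes in potassium phosphate buffer with 1.2 mM NADPH at 37 °C for 30 min. The reaction was stopped with cold acetonitrile containing internal standard. Supernatant was analysed by LC-MS/MS for % remaining.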

[6] = biological target: CYP2D6 (Homo sapiens, UniProt P10635); assay: Inhibition of recombinant human CYP2D6 expressed in baculosomes assessed as residual activity at 10 uM using vivid EOMCC/MOBFC as substrate after 15 mins in presence of NADPH by fluorescence assay relative to control; type: ADME; conditions: probe Vivid EOMCC/MOBFC, read-out: Activity; summary of the method: as §1
Chain of CYP2D6 (P10635 whole entry): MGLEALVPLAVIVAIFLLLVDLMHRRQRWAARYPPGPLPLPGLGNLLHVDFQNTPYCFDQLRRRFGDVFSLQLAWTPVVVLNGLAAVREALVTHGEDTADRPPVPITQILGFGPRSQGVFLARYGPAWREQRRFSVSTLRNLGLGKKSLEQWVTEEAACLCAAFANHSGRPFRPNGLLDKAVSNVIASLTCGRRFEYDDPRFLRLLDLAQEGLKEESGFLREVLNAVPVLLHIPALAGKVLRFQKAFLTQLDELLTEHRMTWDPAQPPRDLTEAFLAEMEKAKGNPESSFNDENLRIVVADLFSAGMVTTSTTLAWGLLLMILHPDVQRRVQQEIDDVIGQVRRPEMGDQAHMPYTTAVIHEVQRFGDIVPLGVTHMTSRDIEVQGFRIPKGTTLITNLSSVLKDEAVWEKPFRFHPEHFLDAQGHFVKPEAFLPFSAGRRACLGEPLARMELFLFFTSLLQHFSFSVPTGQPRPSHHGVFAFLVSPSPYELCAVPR

[7] = biological target: T2, CYP1A2 (Homo sapiens, UniProt P05177); assay: Inhibition of recombinant human CYP1A2 expressed in baculosomes assessed as residual activity at 10 uM using vivid EOMCC as substrate after 15 mins in presence of NADPH by fluorescence assay relative to control; type: ADME; conditions: probe Vivid EOMCC, read-out: Activity; summary of the method: as §1
T2 sequence (P05177 whole entry): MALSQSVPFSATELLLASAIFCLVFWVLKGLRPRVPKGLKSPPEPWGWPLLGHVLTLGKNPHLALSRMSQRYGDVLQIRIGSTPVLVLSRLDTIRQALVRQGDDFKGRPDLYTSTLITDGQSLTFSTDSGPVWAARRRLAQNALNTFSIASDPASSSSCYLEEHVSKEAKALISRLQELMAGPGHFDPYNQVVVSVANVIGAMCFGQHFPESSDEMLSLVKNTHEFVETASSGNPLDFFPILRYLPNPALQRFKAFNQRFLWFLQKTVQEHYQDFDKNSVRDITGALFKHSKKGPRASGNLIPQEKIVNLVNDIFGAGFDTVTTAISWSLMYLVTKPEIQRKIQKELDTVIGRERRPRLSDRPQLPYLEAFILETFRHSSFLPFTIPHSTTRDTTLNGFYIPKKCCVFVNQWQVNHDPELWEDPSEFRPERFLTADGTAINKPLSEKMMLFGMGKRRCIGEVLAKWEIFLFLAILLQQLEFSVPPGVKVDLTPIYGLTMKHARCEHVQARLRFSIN

[8] = tested on: Rattus norvegicus; assay: Anti-algetic activity in rat streptozotocin-induced neuropathic pain model assessed as reduction in heat hypersensitivity at 100 mg/kg, po measured after 1 to 5 hrs; type: functional, organism-based
Summary of the method: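 Type 1 diabetes induced in rats by intraperitoneal STZ (65 mg/kg); after 4 weeks, neuropathic rats selected by blood glucose level and pain behaviour. Single oral dose of 100 mg/kg given to groups of 5 or 6 rats; heat hypersensitivity tested at 1, 3 and 5 h. Changes compared with pre-administration values by paired t-test.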

[9] = tested on: Rattus norvegicus; assay: Anti-algetic activity in rat streptozotocin-induced neuropathic pain model assessed as reduction in mechanical allodynia at 100 mg/kg, po measured after 1 to 5 hrs; type: functional, organism-based
Summary of the method: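 Rats made diabetic by intraperitoneal STZ (65 mg/kg); 4 weeks later, rats with established neuropathic pain chosen by blood glucose level and behavioural testing. Single oral 100 mg/kg dose given to groups of 5 or 6 rats. Mechanical allodynia measured with von Frey filaments at 1, 3 and 5 h; paired t-test against pre-administration values.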

[10] = AUClast in rat at 10 mg/kg, po; type: ADME, organism-based; design: dose 10 mg/kg, route oral, time 0 - last; conditions: in vivo
Summary of the method: (§2)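 Male rats dosed at 10 mg/kg, intravenously (n = 5) or orally (n = 4). Parameters taken from the plasma concentration-time curve and reported as mean ± SD. Brain-to-plasma ratio measured 2 h after dosing. Tmax given as median with range.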

[11] = AUC (0 to infinity) in rat at 10 mg/kg, iv; type: ADME, organism-based; design: dose 10 mg/kg, route intravenous, time infinity; conditions: in vivo; summary of the method: as §2
[12] = Ratio of drug level in brain to plasma in rat at 10 mg/kg, po measured at 2 hrs post dose; type: ADME, organism-based; conditions: brain and plasma, read-out: BPR; summary of the method: as §2
[13] = Terminal half-life in rat at 10 mg/kg, iv; type: ADME, organism-based; conditions: in vivo, read-out: beta t1/2; summary of the method: as §2
[14] = AUClast in rat at 10 mg/kg, iv; type: ADME, organism-based; design: dose 10 mg/kg, route intravenous, time 0 - last; conditions: in vivo; summary of the method: as §2
[15] = AUC (0 to infinity) in rat at 10 mg/kg, po; type: ADME, organism-based; design: dose 10 mg/kg, route oral, time infinity; conditions: in vivo; summary of the method: as §2
[16] = Clearance in rat at 10 mg/kg, iv; type: ADME, organism-based; conditions: in vivo; summary of the method: as §2
[17] = Ratio of drug level in brain to plasma in rat at 10 mg/kg, iv measured at 2 hrs post dose; type: ADME, organism-based; conditions: brain and plasma, read-out: BPR; summary of the method: as §2
[18] = tested on: Rattus norvegicus; assay: Anti-algetic activity in rat streptozotocin-induced neuropathic pain model assessed as reduction in mechanical allodynia at 50 mg/kg, po measured after 1 to 5 hrs; type: functional, organism-based
Summary of the method: (§3)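 Neuropathic pain was induced in rats by i.p. streptozotocin at 65 mg/kg and confirmed at 4 weeks by glucose and behaviour. Rats received a single oral 50 mg/kg dose, alone or together with gabapentin at 50 mg/kg (n = 6–7). Mechanical allodynia (von Frey) and heat hypersensitivity were tested at 1, 3 and 5 h. Paired t-test was used versus pre-dose.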

[19] = tested on: Rattus norvegicus; assay: Anti-algetic activity in rat streptozotocin-induced neuropathic pain model assessed as reduction in heat hypersensitivity at 50 mg/kg, po measured after 3 hrs in presence of gabapentin; type: functional, organism-based; summary of the method: as §3
[20] = Oral bioavailability in rat at 10 mg/kg; type: ADME, organism-based; conditions: in vivo; summary of the method: as §2
[21] = Mean residence time in rat at 10 mg/kg, iv; type: ADME, organism-based; conditions: in vivo; summary of the method: as §2
[22] = Cmax in rat at 10 mg/kg, po; type: ADME, organism-based; design: dose 10 mg/kg, route oral; conditions: in vivo; summary of the method: as §2
[23] = Terminal half-life in rat at 10 mg/kg, po; type: ADME, organism-based; conditions: in vivo, read-out: beta t1/2; summary of the method: as §2
[24] = Tmax in rat at 10 mg/kg, po; type: ADME, organism-based; conditions: in vivo; summary of the method: as §2
[25] = tested on: Rattus norvegicus; assay: Anti-algetic activity in rat streptozotocin-induced neuropathic pain model assessed as reduction in mechanical allodynia at 100 mg/kg, po measured after 3 hrs; type: functional, organism-based
Summary of the method: (§4)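 STZ-diabetic rats were made by i.p. streptozotocin at 65 mg/kg. After 4 weeks, rats with confirmed neuropathic pain were selected by blood glucose and behavioural testing. A single oral dose of 100 mg/kg was given (n = 5–6). Mechanical allodynia was tested by von Frey, and heat hypersensitivity was also assessed, at 1, 3 and 5 h. Comparison was against pre-dose values by paired t-test.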

[26] = tested on: Rattus norvegicus; assay: Anti-algetic activity in rat streptozotocin-induced neuropathic pain model assessed as reduction in heat hypersensitivity at 50 mg/kg, po measured after 1 to 5 hrs; type: functional, organism-based; summary of the method: as §3
[27] = tested on: Rattus norvegicus; assay: Anti-algetic activity in rat streptozotocin-induced neuropathic pain model assessed as reduction in heat hypersensitivity at 100 mg/kg, po measured after 3 hrs; type: functional, organism-based; summary of the method: as §4

CC(C)c1cc(CN2Cc3ccccc3S2(=O)=O)nn1-c1ccccc1
inhibition [1]: 75.5%
activity at 0.25 h, 10 µM [2]: 47.2%
IC50 [3]: 2.52 µM
activity at 0.25 h, 10 µM [4]: 14.2%
remaining at 0.5 h, 1 µM [5]: 4.69%
activity at 0.25 h, 10 µM [6]: 86.6%

CC(C)(C)n1nc(CN2Cc3ccccc3S2(=O)=O)cc1-c1ccc(F)cc1
inhibition [1]: 23.1%

CC(C)c1cc(CN2Cc3ccccc3S2(=O)=O)nn1C(C)(C)C
inhibition [1]: 68%
activity at 0.25 h, 10 µM [7]: 123%
activity at 0.25 h, 10 µM [2]: 52.1%
IC50 [3]: 3.69 µM
activity at 0.25 h, 10 µM [4]: 90.7%
remaining at 0.5 h, 1 µM [5]: 103%
activity at 0.25 h, 10 µM [6]: 78.8%

CC(C)c1cc(CN2Cc3ccccc3S2(=O)=O)nn1-c1c(Cl)cccc1Cl
inhibition [1]: 29.5%

CC(C)n1nc(CN2Cc3ccccc3S2(=O)=O)cc1-c1ccccc1
inhibition [1]: 22.1%

CC(C)n1nc(CN2Cc3ccccc3S2(=O)=O)cc1-c1ccc(F)cc1
inhibition [1]: 16.5%

CC(C)(C)n1nc(CN2Cc3ccccc3S2(=O)=O)cc1-c1ccc(C(F)(F)F)cc1
inhibition [1]: 20.8%

CC(C)(C)n1nc(CN2Cc3ccccc3S2(=O)=O)cc1-c1ccccc1
inhibition [1]: 18.7%

CC(C)Cc1cc(CNS(=O)(=O)c2ccccc2)nn1-c1ccccc1
remaining at 0.5 h, 1 µM [5]: 13.9%

NCC1(CC(=O)O)CCCCC1
Activity [8]: Active
Activity [9]: inactive

CC(C)c1cc(CN2Cc3ccccc3S2(=O)=O)nn1-c1ccc(F)cc1
AUC(0-t) [10]: 243 ng·h/mL
AUC(0-inf) [11]: 2980 ng·h/mL
Kp at 2 h [12]: 0.13
half-life [13]: 2.94 h
inhibition [1]: 71.6%
activity at 0.25 h, 10 µM [7]: 110%
AUC(0-t) [14]: 2630 ng·h/mL
AUC(0-inf) [15]: 274 ng·h/mL
clearance [16]: 57.7 mL/min/kg
Kp at 2 h [17]: 1.28
Activity [18]: inactive
activity at 0.25 h, 10 µM [2]: 45.7%
Activity [19]: Active
bioavailability [20]: 9.2%
MRT [21]: 1.7 h
Cmax [22]: 100 ng/mL
IC50 [3]: 2.32 µM
half-life [23]: 1.96 h
Tmax [24]: 2.5 h
Activity [25]: inactive
activity at 0.25 h, 10 µM [4]: 103%
remaining at 0.5 h, 1 µM [5]: 102%
Activity [26]: inactive
activity at 0.25 h, 10 µM [6]: 90.6%
Activity [27]: inactive

Cc1c(CNS(=O)(=O)c2ccccc2)nn(-c2ccccc2)c1CC(C)C
inhibition [1]: 72%
activity at 0.25 h, 10 µM [2]: 38.7%
IC50 [3]: 4.3 µM
activity at 0.25 h, 10 µM [4]: 45.2%
remaining at 0.5 h, 1 µM [5]: 0.26%
activity at 0.25 h, 10 µM [6]: 45.2%

CC(C)(C)n1nc(CN2Cc3ccccc3S2(=O)=O)cc1-c1ccc(C2CCCCC2)cc1
inhibition [1]: 9.86%

CC(C)Cc1cc(CN(C)S(=O)(=O)c2ccccc2)nn1-c1ccccc1
inhibition [1]: 54.2%
remaining at 0.5 h, 1 µM [5]: 1.46%

CC(C)(C)n1nc(CN2Cc3ccccc3S2(=O)=O)cc1-c1ccc(N2CCCCC2)cc1
inhibition [1]: 16.3%
